Experimental data reported in publication PMC2745912 (The Journal of neuroscience : the official journal of the …, 2009).

Legend:
[1] = target: T1, hABCG2 (Homo sapiens, UniProt Q9UNQ0); assay type: cell-based; conditions: empty vector-transfected HEK293; 5 μM Aβ1-40; Hoechst 33342; data not shown
T1 sequence (Q9UNQ0 1-655): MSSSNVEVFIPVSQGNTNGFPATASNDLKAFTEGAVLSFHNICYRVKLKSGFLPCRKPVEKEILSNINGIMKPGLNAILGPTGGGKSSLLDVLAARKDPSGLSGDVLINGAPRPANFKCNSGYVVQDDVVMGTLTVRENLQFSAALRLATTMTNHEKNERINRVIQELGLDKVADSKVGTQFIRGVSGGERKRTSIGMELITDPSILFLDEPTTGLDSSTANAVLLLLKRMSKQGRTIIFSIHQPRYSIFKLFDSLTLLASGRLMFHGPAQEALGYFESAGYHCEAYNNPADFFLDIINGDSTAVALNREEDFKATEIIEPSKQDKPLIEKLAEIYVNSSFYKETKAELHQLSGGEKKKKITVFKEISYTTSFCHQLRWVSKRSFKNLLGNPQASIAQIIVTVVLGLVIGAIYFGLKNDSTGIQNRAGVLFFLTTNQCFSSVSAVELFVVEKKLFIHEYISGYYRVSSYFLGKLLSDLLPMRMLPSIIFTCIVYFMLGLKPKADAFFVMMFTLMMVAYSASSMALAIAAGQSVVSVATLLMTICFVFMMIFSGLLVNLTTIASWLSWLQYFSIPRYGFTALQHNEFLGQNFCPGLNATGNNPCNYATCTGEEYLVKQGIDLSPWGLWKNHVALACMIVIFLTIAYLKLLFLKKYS

[2] = target: T2, Abcg2 (Mus musculus, UniProt Q7TMS5); assay type: in vivo
T2 sequence (Q7TMS5 1-657): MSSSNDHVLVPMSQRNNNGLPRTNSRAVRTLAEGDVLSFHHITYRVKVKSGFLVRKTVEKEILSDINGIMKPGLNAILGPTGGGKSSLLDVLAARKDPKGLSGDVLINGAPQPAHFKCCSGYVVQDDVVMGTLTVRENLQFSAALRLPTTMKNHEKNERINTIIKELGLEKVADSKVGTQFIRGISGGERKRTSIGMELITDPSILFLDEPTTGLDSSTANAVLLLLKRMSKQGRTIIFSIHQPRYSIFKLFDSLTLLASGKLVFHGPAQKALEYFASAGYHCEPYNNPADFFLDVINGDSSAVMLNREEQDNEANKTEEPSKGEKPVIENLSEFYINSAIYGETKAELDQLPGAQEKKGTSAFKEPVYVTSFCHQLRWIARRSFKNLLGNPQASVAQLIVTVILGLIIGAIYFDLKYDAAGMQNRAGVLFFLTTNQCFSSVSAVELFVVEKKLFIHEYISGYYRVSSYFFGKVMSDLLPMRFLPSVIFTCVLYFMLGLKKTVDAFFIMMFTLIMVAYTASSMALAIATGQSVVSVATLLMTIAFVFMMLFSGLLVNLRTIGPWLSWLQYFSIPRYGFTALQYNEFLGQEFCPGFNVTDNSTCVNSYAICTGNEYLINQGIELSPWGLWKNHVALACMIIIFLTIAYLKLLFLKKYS
Outline: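 Peptides were Cy5.5-labeled via NHS ester kit. Adult KO/wt pairs were matched for age, sex and weight and shaved under isoflurane. Pairs received equal labeled peptide (65 or 200 μg) by tail vein. Heads were imaged live (1.5 mm resolution) at 15 min and 2, 4, 6, 8 and/or 24 h. Brains were saline-perfused and scanned ex vivo (1 mm). Excitation: 670 nm pulsed laser diode, 80 MHz, 12 ps.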

[3] = target: T2, Abcg2; assay type: in vivo; conditions: after intravenous injection; brain sections stained with 6E10
Outline: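 Mice received i.v. Cy5.5-labeled Aβ1–40 and underwent optical imaging, then saline perfusion. Brains were OCT-embedded and frozen-sectioned at 10 μm. Sections were immunostained with anti-Aβ 6E10 plus secondary antibody; control sections got secondary antibody only. Vessels were marked with fluorescein-labeled tomato lectin.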

[4] = system: ABCG2 expression in HBEC; test: ABCG2 expression in human brain endothelial cells; assay type: cell-based; conditions: 50 units of either cytokine; data not shown

## Aβ1-40: Synthetic Aβ1-40 peptide purchased from Biopeptides Co., Inc
[1]
  effect of Aβ1-40 peptides on drug uptake in empty vector-transfected cells: did not significantly affect
[2]; Abcg2 KO vs wt mice, i.v. injection of Cy5.5-labeled peptide
  more peptide transported into the brain in the absence of Abcg2: 20~37%

## Cy5.5-labeled Aβ1-40: Synthetic Aβ1-40 labeled with fluorescent dye Cy5.5 using Cy5.5 Mono NHS ester kit
[2]; 65 μg/mouse i.v., two pairs of mice, data not shown
  brain fluorescence concentration, Abcg2 KO vs wt animals: comparatively higher
[3]
  Aβ immunofluorescence in brains of Abcg2 KO mice compared to wt mice: strongly enhanced

## IL-1β: pro-inflammatory cytokine
[4]
  ABCG2 expression in HBEC after cytokine: no changes in ABCG2 expression

## TNF-α
[4]
  ABCG2 expression in HBEC after cytokine: no changes in ABCG2 expression
